Data set [1] can be described thus: Oral drug absorption in fasted Beagle dog at 6.18 mg/kg dosed through intraduodenal route by LC-MS/MS method. The class given is ADME, organism-based, Canis lupus familiaris. The conditions noted are these: in vivo. Also on record: dose 6.18 mg/kg, route intraduodenal. Put shortly: (§1)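 Total absorption followed intraduodenal dosing with LC-MS/MS of plasma over 8 h. It was calculated as the combined dose-normalized AUC of circulating parent prodrug, ertapenem and two monoesters, divided by dose-normalized AUC of ertapenem given iv. Vehicle was 30% Captisol or 0.5% methylcellulose.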

Data set [2] has as its system Canis familiaris. As to the kind of experiment: AUC (0 to 8 hrs) in fasted Beagle dog assessed as 8-OH, benzoate ester level at 6.18 mg/kg dosed through intraduodenal route by LC-MS/MS method. The conditions noted are these: in vivo, other. Also on record: time < 8 hr, dose 6.18 mg/kg, route intraduodenal. It counts as ADME, organism-based, Canis lupus familiaris, Plasma. An outline of the steps:
(§2)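 Prodrugs were given intraduodenally to bypass stomach acid. Plasma was sampled at intervals over 8 h, and parent prodrug, the two monoester metabolites and ertapenem were quantified by LC-MS/MS. The lower limit of quantitation was 5 nM. AUC(0–8) was used, and it differed from AUC(0–∞) by ±20%. Vehicles were 30% Captisol or 0.5% methylcellulose, as solution or suspension depending on compound.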

In data set [3] the test system is Canis familiaris. Briefly: Oral bioavailability in fasted Beagle dog assessed as ertapenem level at 6.18 mg/kg dosed through intraduodenal route by LC-MS/MS method. It counts as ADME, organism-based, Canis lupus familiaris. The note with it: in vivo. Put shortly:
(§3)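 After intraduodenal dosing, plasma over 8 h was analysed by LC-MS/MS. Bioavailability was calculated as dose-normalized AUC of ertapenem formed from the prodrug divided by dose-normalized AUC of ertapenem dosed iv. Vehicle was 30% Captisol or 0.5% methylcellulose.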

A short description of data set [4]: Stability in pH 2.0 simulated gastric fluid assessed as compound degradation to beta-lactam ring open products at 1 uM after 60 mins by LC-MS/MS method. It counts as ADME. The conditions noted are these: read-out: Drug degradation. Put shortly: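 Incubation was in simulated gastric fluid (SGF, pH 2.0) for 60 min, with loss to the β-lactam ring-opened product measured by LC-MS/MS.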

In data set [5] the test system is Canis familiaris. As to the kind of experiment: Oral bioavailability in fasted Beagle dog assessed as assessed as ertapenem and monoetser metabolites level at 6.18 mg/kg dosed through intraduodenal route by LC-MS/MS method. It counts as ADME, organism-based, Canis lupus familiaris. The note with it: in vivo. An outline of the steps: as §1
Data set [6] deals with Rattus norvegicus. As to the kind of experiment: Oral bioavailability in fasted Sprague-Dawley rat assessed as ertapenem and monoetser metabolites level at 10 mg/kg dosed through intraduodenal route by LC-MS/MS method. The conditions noted are these: in vivo. It counts as ADME, organism-based. An outline of the steps:
as §1

A short description of data set [7]: Stability in pH 7.4 phosphate buffer assessed as compound remaining at 50 uM after 3 hrs by LC-MS/MS method. The conditions noted are these: read-out: Stability. The class given is physicochemical.
In data set [8] the test system is Rattus norvegicus. As to the kind of experiment: Oral bioavailability in fasted Sprague-Dawley rat assessed as ertapenem level at 10 mg/kg dosed through intraduodenal route by LC-MS/MS method. It counts as ADME, organism-based. The note with it: in vivo. An outline of the steps: as §3
Data set [9] deals with Canis familiaris. Briefly: AUC (0 to 8 hrs) in fasted Beagle dog assessed as 8-OH, C-3 ester level at 6.18 mg/kg dosed through intraduodenal route by LC-MS/MS method. The class given is ADME, organism-based, Canis lupus familiaris, Plasma. Details: time < 8 hr, dose 6.18 mg/kg, route intraduodenal. The note with it: in vivo, other. Put shortly:
as §2

For data set [10], the system named is Rattus norvegicus. Briefly: AUC (0 to 8 hrs) in fasted Sprague-Dawley rat assessed as ertapenem level at 10 mg/kg dosed through intraduodenal route by LC-MS/MS method. The class given is ADME, organism-based, Plasma. Also on record: time < 8 hr, dose 10 mg/kg, route intraduodenal. The conditions noted are these: in vivo, other. An outline of the steps:
as §2

A short description of data set [11]: Stability in rat plasma assessed as compound remaining at 50 uM at 37 degC after 60 mins by LC-MS/MS method. The class given is ADME, cell-free. The note with it: read-out: Stability. Put shortly:
(§4)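 Prodrugs were incubated in rat or human plasma for 60 min. Disappearance of prodrug and concomitant appearance of ertapenem were followed by LC-MS/MS, and in selected cases monoesters from partial hydrolysis were also monitored. Ertapenem itself was incubated the same way as a control.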

For data set [12], the system named is Canis familiaris. As to the kind of experiment: AUC (0 to 8 hrs) in fasted Beagle dog assessed as ertapenem level at 6.18 mg/kg dosed through intraduodenal route by LC-MS/MS method. Also on record: time < 8 hr, dose 6.18 mg/kg, route intraduodenal. It counts as ADME, organism-based, Canis lupus familiaris, Plasma. The note with it: in vivo, other. An outline of the steps:
as §2

Data set [13] can be described thus: AUC (0 to 8 hrs) in fasted Beagle dog at 6.18 mg/kg dosed through intraduodenal route by LC-MS/MS method. The class given is ADME, organism-based, Canis lupus familiaris. Also on record: time < 8 hr, dose 6.18 mg/kg, route intraduodenal. The note with it: plasma. Put shortly:
as §2

Data set [14] can be described thus: AUC (0 to 8 hrs) in fasted Sprague-Dawley rat at 10 mg/kg dosed through intraduodenal route by LC-MS/MS method. It counts as ADME, organism-based, Plasma. Details: time < 8 hr, dose 10 mg/kg, route intraduodenal. The note with it: Sprague-Dawley, plasma. An outline of the steps: as §2
Data set [15] is described as follows: Stability in human plasma assessed as compound remaining at 50 uM at 37 degC after 60 mins by LC-MS/MS method. It counts as ADME, cell-free. The note with it: read-out: Stability. An outline of the steps: as §4
Data set [16] can be described thus: Stability in pH 6.5 simulated gastrointestinal fluid assessed as compound remaining at 50 uM after 3 hrs by LC-MS/MS method. The note with it: read-out: Stability. It counts as ADME. An outline of the steps:
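Compounds at 50 μM were incubated in fasted-state simulated intestinal fluid (FaSSIF, pH 6.5) for over 3 h. Percent remaining was determined by LC-MS/MS.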

For data set [17], the system named is Canis familiaris. Briefly: Oral bioavailability in fasted Beagle dog assessed as ertapenem level at 10 mg/kg dosed through intraduodenal route by LC-MS/MS method. The conditions noted are these: in vivo, BLD = below limit of detection. It counts as ADME, organism-based, Canis lupus familiaris. Put shortly:
as §3

The nature of data set [18]: Oral drug absorption in fasted Beagle dog at 10 mg/kg dosed through intraduodenal route by LC-MS/MS method. The class given is ADME, organism-based, Canis lupus familiaris. Also on record: dose 10 mg/kg, route intraduodenal. The conditions noted are these: in vivo. Put shortly: as §1
Data set [19] in a line: AUC (0 to 8 hrs) in fasted Beagle dog at 10 mg/kg dosed through intraduodenal route by LC-MS/MS method. The class given is ADME, organism-based, Canis lupus familiaris, Plasma. Details: time < 8 hr, dose 10 mg/kg, route intraduodenal. The note with it: Beagle, plasma. Put shortly:
as §2

Data set [20] has as its system Canis familiaris. As to the kind of experiment: Oral bioavailability in fasted Beagle dog assessed as assessed as ertapenem and monoetser metabolites level at 10 mg/kg dosed through intraduodenal route by LC-MS/MS method. The class given is ADME, organism-based, Canis lupus familiaris. The conditions noted are these: in vivo. An outline of the steps: as §1
The subject of data set [21] is Canis familiaris. Briefly: AUC (0 to 8 hrs) in fasted Beagle dog assessed as ertapenem level at 10 mg/kg dosed through intraduodenal route by LC-MS/MS method. The class given is ADME, organism-based, Canis lupus familiaris, Plasma. Details: time < 8 hr, dose 10 mg/kg, route intraduodenal. The conditions noted are these: in vivo, other. An outline of the steps: as §2

The subject of data set [22] is Canis familiaris. Briefly: AUC (0 to 8 hrs) in fasted Beagle dog assessed as 8-OH, C-3 ester level at 10 mg/kg dosed through intraduodenal route by LC-MS/MS method. The conditions noted are these: in vivo, other, BLD = below limit of detection. The class given is ADME, organism-based, Canis lupus familiaris, Plasma. Also on record: time < 8 hr, dose 10 mg/kg, route intraduodenal. An outline of the steps: as §2

Data set [23] in a line: AUC (0 to 8 hrs) in fasted Sprague-Dawley rat at 1 mg/kg, iv by LC-MS/MS method. It counts as ADME, organism-based. Also on record: time < 8 hr, dose 1 mg/kg, route intravenous. The conditions noted are these: plasma.
For data set [24], the system named is Canis familiaris. Briefly: AUC (0 to 8 hrs) in fasted Beagle dog assessed as ertapenem level at 1 mg/kg, iv by LC-MS/MS method. Also on record: time < 8 hr, dose 1 mg/kg, route intravenous. The note with it: in vivo. The class given is ADME, organism-based, Canis lupus familiaris, Plasma.

As usually defined, the AUC is concentration integrated over time. As a reminder, the AUC(0-t) is exposure summed from dosing to a finite time, without extrapolation to infinity. Higher therefore signals more exposure.

Structures are written as SMILES.

Molecule `CC(C)OC(=O)C1=C(S[C@@H]2CN[C@H](C(=O)Nc3cccc(C(=O)OC(C)C)c3)C2)[C@H](C)[C@@H]2[C@@H]([C@@H](C)O)C(=O)N12` came in with a Fa in data set [1] of 5.1%. Further, the AUC in the data set with Canis familiaris [2] is 0.3 µM·h; with Canis familiaris [9], 0.2 µM·h; in the data set on Rattus norvegicus [10] it was < 0.1 µM·h; in the data set with Canis familiaris [12] it was 0.2 µM·h. Moreover, the F in the data set with Canis familiaris [3] is given as 0.5%; with Canis familiaris [5] it was 5.1%; with Rattus norvegicus [6], 0.1%; in the data set with Rattus norvegicus [8] it was < 0.1%. For the same molecule, the degraded at 1 h, 1 µM in data set [4] was > 25%. In addition, the remaining at 3 h, 50 µM in data set [7] and in data set [16] was > 95% each time. The remaining at 1 h, 50 µM in data set [11] was 0%; in data set [15] it was 16%. Besides, the AUC(0-t) at 8 h in data set [13] came out at 1.6 µM·h; in data set [14], 0.09 µM·h.
On to `CC(C)CCC[C@@H](C)[C@H]1CC[C@H]2[C@@H]3CC=C4C[C@@H](OC(=O)COC(=O)c5cccc(NC(=O)[C@@H]6C[C@H](SC7=C(C(=O)OCC(F)(F)F)N8C(=O)[C@H]([C@@H](C)O)[C@H]8[C@H]7C)CN6)c5)CC[C@]4(C)[C@H]3CC[C@]12C`, for which the F entry in the data set with Canis familiaris [17] is recorded as “BLD”; in the data set on Canis familiaris [20], 0.1%. Further, in data set [18], the Fa was < 0.1%. Moreover, the AUC(0-t) at 8 h in data set [19] is < 0.1 µM·h. The degraded at 1 h, 1 µM in data set [4] was > 25%. The AUC entry with Canis familiaris [21] (BLD = below limit of detection) and in the data set with Canis familiaris [22] was “BLD” each time. Further, the remaining at 3 h, 50 µM in data set [7] and in data set [16] was > 95% each time. In addition, the remaining at 1 h, 50 µM in [11] is 97%; in data set [15], 92%.
In data set [23], `C[C@@H](O)[C@H]1C(=O)N2C(C(=O)[O-])=C(S[C@@H]3CN[C@H](C(=O)Nc4cccc(C(=O)O)c4)C3)[C@H](C)[C@H]12.O.[Na+]` returned an AUC(0-t) at 8 h of 7.8 µM·h. Moreover, the degraded at 1 h, 1 µM in data set [4] was > 25%. Also, the AUC came to 1.4 µM·h in the data set on Canis familiaris [21], 8.9 µM·h in the data set with Canis familiaris [24] and 0.5 µM·h in the data set on Rattus norvegicus [10]. Further, the F with Rattus norvegicus [6] and in the data set with Rattus norvegicus [8] was 0.7% each time. Also, the remaining at 3 h, 50 µM in [7] and in [16] was > 95% each time. Moreover, the remaining at 1 h, 50 µM in data set [11] and in data set [15] was 100% each time.

Values taken from ChEMBL document CHEMBL3351346, “Design, synthesis, structure-function relationship, bioconversion, and pharmacokinetic evaluation of ertapenem prodrugs” (J Med Chem, 2014).
